From ChEMBL document CHEMBL1153767, “Bromoalkoxyxanthones as promising antitumor agents: synthesis, crystal structure and effect on human tumor cell lines” (2009)

Key:
Type in all cases: functional
NCI-H460 = assay: Antitumor activity against human NCI-H460 cells assessed as inhibition of growth after 48 hrs using sulforhodamine B dye; conditions: NCI-H460, 48 h
How it was run: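 NCI-H460 plated at 0.75 × 10⁴ cells/mL, grown 24 h, then treated 48 h with five serial dilutions from DMSO stocks (DMSO at most 0.5%, vehicle control included). After fixing, washing and staining, solubilized dye read at 492 nm. GI50 (50% net growth inhibition) derived from the dose–response curve; 3–5 independent duplicate experiments, mean ± SEM.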

MCF7 = assay: Antitumor activity against human MCF7 cells expressing estrogen receptor assessed as inhibition of growth after 48 hrs using sulforhodamine B dye; conditions: MCF7, 48 h
How it was run: (§1)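 Cells pre-grown 24 h after plating at 1.5 × 10⁵ cells/mL, then exposed 48 h to five serial concentrations from DMSO stocks (DMSO at most 0.5%, vehicle control included). Adherent cells fixed, washed and stained; bound dye solubilized and absorbance read at 492 nm. GI50 (50% inhibition of net growth) from dose–response curve; 3–5 independent experiments in duplicate, mean ± SEM.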

MDA-MB-231 = assay: Antitumor activity against human estrogen receptor deficient MDA-MB-231 cells assessed as inhibition of growth after 48 hrs using sulforhodamine B dye; conditions: MDA-MB-231, 48 h
SF-268 = assay: Antitumor activity against human SF268 cells assessed as inhibition of growth after 48 hrs using sulforhodamine B dye; conditions: SF-268, 48 h; how it was run: as §1

| Structure (SMILES) | GI50 (NCI-H460) | GI50 (MCF7) | GI50 (MDA-MB-231) | GI50 (SF-268) |
| --- | --- | --- | --- | --- |
| O=c1c2ccccc2oc2cccc(OCCCCCCBr)c12 | 30.7 µM | 22.7 µM | > 100 µM | 30.2 µM |
| O=c1c2ccccc2oc2cccc(OCCCCCCOc3cccc4oc5ccccc5c(=O)c34)c12 | > 100 µM | > 100 µM | > 100 µM | > 100 µM |
| O=c1c2ccccc2oc2cccc(O)c12 | 84.9 µM | > 100 µM | 66 µM | 70.8 µM |
| O=C(c1ccccc1O)c1ccc(O)cc1O | 91.2 µM | 100 µM |  | > 100 µM |
| COc1cccc2c1C(=O)c1c(O)c3c(c(O)c1C2=O)C[C@@](O)(C(=O)CO)C[C@@H]3O[C@H]1C[C@H](N)[C@H](O)[C@H](C)O1 [DOXORUBICIN] | 0.094 µM |  | 0.0109 µM | 0.094 µM |

Second part, led by results:

| GI50 (NCI-H460) | GI50 (MCF7) | GI50 (MDA-MB-231) | Structure (SMILES) | GI50 (SF-268) |
| --- | --- | --- | --- | --- |
| > 100 µM | > 100 µM | > 100 µM | O=c1c2ccccc2oc2c(O)c(OCCCCCCBr)ccc12 | > 100 µM |
| > 100 µM | 20.5 µM | 56.8 µM | O=c1c2ccccc2oc2c(OCCCCCCBr)c(OCCCCCCBr)ccc12 | > 100 µM |
| 11.4 µM | 52.4 µM | 22.8 µM | O=c1c2ccccc2oc2c(O)c(O)ccc12 [3,4-DIHYDROXYXANTHONE] | 22.6 µM |
